Hits are enriched below; roughly 12% of the tested compounds scored in any of these assays.
WT yeast gro inh: growth inhibition of WT yeast, mitochondrial fusion screen; inhibition, % at 10 µM; AID 1362; hit rate 2.1% among 190,000; mitochondrial fusion phenotypic screen, WT strain; in the data active means inhibition above about 58%; tested in S. cerevisiae
RAM inhibit: inhibitors of the yeast RAM network; S. cerevisiae dse1pr::URA3 reporter, 5-FOA growth OD615, 2 d; analog-sensitive cbk1-as2 kinase mutant strain; inhibition, % at 50 µM; hit rate 1.8% among 190,000; AID 868;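 active means inhibition above a set limit, 3 SD over mean compound inhibition, cut at about 8.4% in these data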;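 further: 0% = DMSO-only wells with no growth and 100% = 10 µM 1-NA-PP1 full growth; inhibition rescues growth on 5-FOA so higher OD means more RAM inhibition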
ABCG2 block: blocks JC-1 efflux by human ABCG2 transporter. AID 1325. hit rate 0.1% among 190,000. inhibition, % at 6.6 µM. IgMXP3 cells, flow cytometry;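 active means inhibition above 80%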;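 further: 0% = DMSO and 100% = nicardipine control wells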
Target sequence (Q9UNQ0 whole entry, looked up): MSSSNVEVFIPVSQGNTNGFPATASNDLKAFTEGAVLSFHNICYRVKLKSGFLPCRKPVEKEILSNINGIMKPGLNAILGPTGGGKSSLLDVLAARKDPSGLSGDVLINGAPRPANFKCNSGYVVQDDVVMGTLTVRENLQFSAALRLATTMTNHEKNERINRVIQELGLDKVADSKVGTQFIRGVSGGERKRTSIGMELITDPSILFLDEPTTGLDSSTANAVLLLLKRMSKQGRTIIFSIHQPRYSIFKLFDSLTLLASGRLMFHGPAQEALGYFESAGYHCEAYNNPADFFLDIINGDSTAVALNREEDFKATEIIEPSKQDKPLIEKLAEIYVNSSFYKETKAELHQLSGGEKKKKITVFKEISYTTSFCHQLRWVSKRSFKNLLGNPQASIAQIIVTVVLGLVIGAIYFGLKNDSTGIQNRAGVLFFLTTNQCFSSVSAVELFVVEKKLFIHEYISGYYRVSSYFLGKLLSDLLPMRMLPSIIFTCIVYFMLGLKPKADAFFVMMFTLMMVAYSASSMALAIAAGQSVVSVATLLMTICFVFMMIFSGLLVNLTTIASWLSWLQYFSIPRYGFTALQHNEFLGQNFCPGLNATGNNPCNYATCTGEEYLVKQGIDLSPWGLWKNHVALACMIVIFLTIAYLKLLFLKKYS
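material = IgMXP3 (ABCG2) plus far-red-tagged CCRF-Adr (ABCB1) cells | amount = 3 million cells/mL, equal mix of both lines | also added = JC-1 transporter substrate | dosing = one concentration, 6.6 µM final | schedule = 10 min at 25 °C | measured by = flow cytometric JC-1 green MFI at 530 nm | read-out basis = percent efflux inhibition, scaled nicardipine 100% to DMSO 0%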
Lmaj promast: reduces viability of Leishmania major promastigotes. resazurin fluorescence viability. inhibition, % at 10 µM. hit rate 9% among 200,000. AID 1063; in the data active means inhibition above about 50%;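 further: promastigotes grown with compound for 44 hours at 28 °C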
ABCB1 inh: inhibitors of human ABCB1 transporter, ABCG2 counter-screen. hit rate 0.067% among 190,000. inhibition, % at 6.6 µM. CCRF-Adr cells, JC-1 efflux, flow cytometry; in the data active means inhibition above about 40%;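 further: 0% = vehicle and 100% = reference inhibitor; higher value means more JC-1 retained so stronger ABCB1 efflux block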
ABCB1 single pt: inhibits human ABCB1 efflux, confirmed at single point. CCRF-Adr cells, JC-1 efflux, flow cytometry. inhibition, % at 6.6 µM. AID 1451. shares compounds with ABCG2 block. hit rate 7% among 270;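 active means inhibition of pump activity above 50%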;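 further: 0% = DMSO and 100% = nicardipine full pump inhibition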
ABCG2 confirm: inhibits human ABCG2 efflux, confirmed at single point; shares compounds with ABCG2 block; IgMXP3 cells, JC-1 efflux, flow cytometry; inhibition, % at 6.6 µM; hit rate 6% among 270; AID 1453;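 active means inhibition above 50%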;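 further: 0% = DMSO wells and 100% = nicardipine pump inhibitor wells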
IgMXP3 autofluor: IgMXP3 autofluorescence flag for ABCG2 confirmation | shares compounds with ABCG2 block | IgMXP3 cells, compound autofluorescence 488/530 nm, flow; hits give high values | fluorescence at 6.6 µM | hit rate 30% among 270 | AID 1480;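 active means fluorescence in ABCG2-expressing cells above the plate's control-well mean plus 3 SD, cut at about 15 in these data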;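 further: median cell fluorescence with compound minus that of DMSO-treated control cells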
CCRF autofluor: CCRF-Adr autofluorescence flag for ABCB1 confirmation; CCRF-Adr cells, compound autofluorescence 488/530 nm, flow cytometry; hits give high values; hit rate 30% among 270; shares compounds with ABCG2 block; fluorescence at 6.6 µM;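 active means fluorescence beyond the plate control mean plus 3 SD, with a fluorescence-to-maximum score over 2, cut at about 25 in these data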
Active calls of the source: *.

What do the screens show for `COc1ccc(CN2CCn3nc(C(=O)NC(C)C)cc3C2=O)cc1`?
WT yeast gro inh: 1; RAM inhibit: 0; ABCG2 block: 0; Lmaj promast: -4; ABCB1 inh: 41*; ABCB1 single pt: -2; ABCG2 confirm: 4; IgMXP3 autofluor: 3.4; CCRF autofluor: 0.71

What do the screens show for `COC(=O)c1cc(NC(=O)c2ccccc2)c(=O)oc1/C=C/Nc1ccc(Oc2ccccc2)cc1`?
WT yeast gro inh: 5; RAM inhibit: 6; ABCG2 block: 116*; Lmaj promast: 24; ABCB1 inh: 127*; ABCB1 single pt: 91*; ABCG2 confirm: -34; IgMXP3 autofluor: 207*; CCRF autofluor: 339*

What do the screens show for `COc1cc(C(=O)N/N=C/c2ccc(OC)c(CN3CCN(c4ccc(F)cc4)CC3)c2)ccc1O`?
WT yeast gro inh: 4; RAM inhibit: 0; ABCG2 block: 16; Lmaj promast: 6; ABCB1 inh: 45*; ABCB1 single pt: 64*; ABCG2 confirm: 37; IgMXP3 autofluor: -2; CCRF autofluor: -3.1

What do the screens show for `COc1ccc(CNc2nc(-c3cccnc3)nn2C(=O)c2cccs2)cc1`?
WT yeast gro inh: 32; RAM inhibit: 1; ABCG2 block: 88*; Lmaj promast: -1; ABCB1 inh: 6; ABCB1 single pt: 11; ABCG2 confirm: 35; IgMXP3 autofluor: -0.74; CCRF autofluor: 0.01

How did COc1cc(C(=O)Nc2ccc(S(=O)(=O)NC(C)C)cc2)cc(OC)c1OC do in these assays?
WT yeast gro inh: 2; RAM inhibit: 1; ABCG2 block: 82*; Lmaj promast: 2; ABCB1 inh: 2; ABCB1 single pt: 13; ABCG2 confirm: 27; IgMXP3 autofluor: 5.8; CCRF autofluor: 6.6

Results for C/C(=N\NC(=O)COc1cc(C)cc(C)c1)c1ccc(N2CCOCC2)cc1 ?
WT yeast gro inh: 0; RAM inhibit: 0; ABCG2 block: 92*; Lmaj promast: 0; ABCB1 inh: 0; ABCB1 single pt: 1; ABCG2 confirm: 42; IgMXP3 autofluor: -2.2; CCRF autofluor: -4.6

How did N/C(=N\OC(=O)CC(c1ccccc1)c1ccccc1)c1cccnc1 do in these assays?
WT yeast gro inh: -4; RAM inhibit: -1; ABCG2 block: 3; Lmaj promast: 25; ABCB1 inh: 0

What do the screens show for `CN(C)S(=O)(=O)c1ccc(NC(=O)COc2ncnc3sccc23)cc1`?
WT yeast gro inh: -11; RAM inhibit: 0; ABCG2 block: 6; Lmaj promast: 1; ABCB1 inh: 0

Results for CCOc1cc(NC(=O)c2cnccn2)c(OCC)cc1NC(=O)c1cccc(F)c1 ?
WT yeast gro inh: 21; RAM inhibit: 1; ABCG2 block: -5; Lmaj promast: 4; ABCB1 inh: -1

Results for Cc1ccc(N=Cc2c(O)n(-c3nccs3)c(=O)c3ccccc23)cc1 ?
WT yeast gro inh: -21; RAM inhibit: 7; ABCG2 block: 73; Lmaj promast: 2; ABCB1 inh: 41*; ABCB1 single pt: 5; ABCG2 confirm: 37; IgMXP3 autofluor: -0.29; CCRF autofluor: 8.8

How did Cc1noc(C)c1S(=O)(=O)N1CCN(Cc2ccc3c(c2)OCO3)CC1 do in these assays?
WT yeast gro inh: 19; RAM inhibit: 1; ABCG2 block: 2; Lmaj promast: -1; ABCB1 inh: 0

How did COc1ccc(Cc2nc3c4c(ncn3n2)Oc2ccc3ccccc3c2C4c2ccc(OC)c(OC)c2)cc1 (stereo not drawn) do in these assays?
WT yeast gro inh: 25; RAM inhibit: 7; ABCG2 block: 7; Lmaj promast: 22; ABCB1 inh: 10; ABCB1 single pt: 30; ABCG2 confirm: 18; IgMXP3 autofluor: -2.3; CCRF autofluor: -4.1

What do the screens show for `CCOc1cc(CNCCSc2nnnn2C)cc(Br)c1OCc1ccc(F)cc1`?
WT yeast gro inh: 32; RAM inhibit: 0; ABCG2 block: 105*; Lmaj promast: 50*; ABCB1 inh: 10; ABCB1 single pt: 1; ABCG2 confirm: 11; IgMXP3 autofluor: -1.8; CCRF autofluor: 34*

How did CCN(CC)c1ccc(/C=c2/sc3nnc(-c4ccccc4C)n3c2=O)cc1 do in these assays?
WT yeast gro inh: 8; RAM inhibit: 4; ABCG2 block: 64; Lmaj promast: -3; ABCB1 inh: 77*; ABCB1 single pt: 25; ABCG2 confirm: 13; IgMXP3 autofluor: 139*; CCRF autofluor: 249*

Results for Cc1ccc(OCC(=O)N2CCc3ccccc3C2)c([N+](=O)[O-])n1 ?
WT yeast gro inh: -5; RAM inhibit: 2; ABCG2 block: 3; Lmaj promast: -1; ABCB1 inh: 2

Results for O=C(COc1cccnc1[N+](=O)[O-])Nc1cccc(S(=O)(=O)N2CCCCC2)c1 ?
WT yeast gro inh: 4; RAM inhibit: 1; ABCG2 block: 11; Lmaj promast: 1; ABCB1 inh: 0

What do the screens show for `C=CCC(C(=O)OC)(C(=O)OC)c1ccccc1[N+](=O)[O-]`?
WT yeast gro inh: 5; RAM inhibit: -1; ABCG2 block: 5; Lmaj promast: 0; ABCB1 inh: 0

Results for COc1cc(C(=O)NCC(=O)N/N=C/c2ccc(OC(=O)c3ccco3)cc2)cc(OC)c1OC ?
WT yeast gro inh: 11; RAM inhibit: 2; ABCG2 block: 2; Lmaj promast: -4; ABCB1 inh: 1

Results for Cc1cccc2cc(CN(Cc3ccccc3)C(=O)c3cccc(F)c3)c(Cl)nc12 ?
WT yeast gro inh: 34; RAM inhibit: 4; ABCG2 block: 1; Lmaj promast: 17; ABCB1 inh: 1

What do the screens show for `COc1cccc(Oc2nccc(N(C)C)c2C#N)c1`?
WT yeast gro inh: -12; RAM inhibit: 2; ABCG2 block: 11; Lmaj promast: 16; ABCB1 inh: 2

Results for CCCCOc1ccc(NC(=O)C(=O)NCCCn2ccnc2)cc1 ?
WT yeast gro inh: -11; RAM inhibit: -1; ABCG2 block: 12; Lmaj promast: 17; ABCB1 inh: 2

Source: PubChem (several laboratories)
